A selection: hits, their analogues and other compounds. The true share with any hit is near 3.5%.
pPAFAH inh: pPAFAH (human) enzyme inhibition | inhibition, % at 3.39 µM | recombinant pPAFAH, FP-rhodamine probe fluorescence polarization | 330,000 tested, 1.5% active;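 active = inhibition above the mean inhibition across the screen plus 3 SD, cut at about 25% in these data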;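 note: inhibitors block binding of the rhodamine activity-based probe so polarization drops; 0% = enzyme with DMSO and 100% = wells lacking pPAFAH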
Apaf-1 inh: inhibitors of human Apaf-1 apoptosome; inhibition, % at 20 µM; O14727; 330,000 tested, 0.71% active; reconstituted apoptosome caspase-3 activity, DEVD-Rh110 fluorescence; active = inhibition of at least 40% at 20 µM;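 note: plate controls were DMSO wells for no effect and DEVD-CHO caspase inhibitor wells for full effect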
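Material: biochemical Apaf-1 apoptosome reconstitution. Medium: Hepes buffer, pH 7.5. Also added: cytochrome c activation, bis-DEVD rhodamine 110 substrate. Timing: 30 min compound preincubation, 50 min activation, room temperature. Measured by: rhodamine 110 fluorescence at Ex 480/Em 540 nm.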
PAFAH2 FP inh: inhibitors of human PAFAH2. Q99487. recombinant PAFAH2, FP-rhodamine activity probe, fluorescence polarization. inhibition, % at 3.39 µM. 340,000 tested, 0.99% active;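 active = inhibition above the mean over all tested compounds plus 3 SD, cut at about 30% in these data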;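 note: inhibitors block probe labeling of enzyme so polarization drops; 0% = enzyme with DMSO and 100% = wells lacking PAFAH2 protein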
PAFAH1B3 FP inh: inhibitors of human PAFAH1B3 | recombinant PAFAH1B3, FP-rhodamine probe, fluorescence polarization | inhibition, % at 3.39 µM | 340,000 tested, 0.28% active;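 active = inhibition above the screen-wide average of all tested compounds plus 3 SD, cut at about 25% in these data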;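 note: 0% = enzyme with DMSO only and 100% = wells lacking PAFAH1B3 protein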
PAFAH1B2 inh: blocks human PAF acetylhydrolase 1b catalytic subunit 2; AID 492953; inhibition, % at 3.39 µM; P68402; recombinant PAFAH1B2, FP-rhodamine activity probe, fluorescence polarization; 340,000 tested, 1.2% active;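 active = inhibition above the mean of all tested compounds plus 3 SD, cut at about 24% in these data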;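 note: 0% = enzyme with DMSO and 100% = wells lacking PAFAH1B2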
PREPL inhibitor: inhibits the human prolyl oligopeptidase-like enzyme; 320,000 tested, 0.68% active; inhibition, % at 5.96 µM; recombinant PREPL, fluorescence polarization activity-based probe; Q4J6C6; in the data active = inhibition above about 43%;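 note: 0% = enzyme with DMSO and 100% = wells lacking enzyme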
Target sequence (Q4J6C6 whole entry, looked up): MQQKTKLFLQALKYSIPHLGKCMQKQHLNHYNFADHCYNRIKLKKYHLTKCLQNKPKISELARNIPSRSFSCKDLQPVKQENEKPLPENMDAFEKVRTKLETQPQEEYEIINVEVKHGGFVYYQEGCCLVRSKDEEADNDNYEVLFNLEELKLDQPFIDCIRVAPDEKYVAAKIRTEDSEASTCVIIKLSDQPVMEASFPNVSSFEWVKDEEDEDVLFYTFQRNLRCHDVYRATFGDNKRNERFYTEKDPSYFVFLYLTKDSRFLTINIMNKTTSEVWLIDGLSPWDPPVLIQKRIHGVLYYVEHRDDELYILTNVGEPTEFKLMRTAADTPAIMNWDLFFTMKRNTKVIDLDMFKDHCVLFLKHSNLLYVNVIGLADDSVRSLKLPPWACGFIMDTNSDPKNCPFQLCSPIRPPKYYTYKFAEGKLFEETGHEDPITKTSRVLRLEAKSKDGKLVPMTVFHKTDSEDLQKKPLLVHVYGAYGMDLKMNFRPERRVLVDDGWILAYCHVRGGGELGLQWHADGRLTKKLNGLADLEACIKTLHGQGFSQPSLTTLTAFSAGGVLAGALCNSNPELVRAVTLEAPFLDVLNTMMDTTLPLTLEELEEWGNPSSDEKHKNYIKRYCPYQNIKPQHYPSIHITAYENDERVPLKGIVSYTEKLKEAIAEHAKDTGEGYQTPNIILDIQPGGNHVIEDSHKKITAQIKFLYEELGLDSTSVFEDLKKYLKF
PAFAH2 confirm: confirmation of human PAFAH2 inhibitors; 2,300 tested, 65% active; shares compounds with PAFAH2 FP inh; recombinant PAFAH2, FP-rhodamine activity probe, fluorescence polarization; inhibition, % at 3.39 µM;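 active = mean inhibition over three repeats above a set limit taken from the earlier primary screen, cut at about 30% in these data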;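 note: inhibitor blocks binding of rhodamine activity probe so polarization falls; 0% = enzyme with DMSO and 100% = wells lacking PAFAH2 protein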
The depositor's hits bear a star; · = not tested or not shown.

SMILES	pPAFAH inh	Apaf-1 inh	PAFAH2 FP inh	PAFAH1B3 FP inh	PAFAH1B2 inh	PREPL inhibitor	PAFAH2 confirm
CSC1=NNC(c2ccc(C(C)(C)C)cc2)=NN1	0	-7	3	1	6	-1	·
COc1ccc(Nc2nc(-c3cccs3)cs2)c(OC)c1	9	13	0	8	6	14	·
CC(=O)N1c2ccc(S(=O)(=O)NCC3CCC(C(=O)N4CCC(C)CC4)CC3)cc2CC1C (centres undefined)	9	9	5	8	4	7	·
COc1cc(/C=C/C(=O)OCC(=O)NCc2ccccc2OC)ccc1O	9	10	50*	15	11	-7	49*
Cc1ccc(NNC(=O)CCc2ccccc2)c(C)c1	7	-1	8	10	3	-2	·
O=C(COC(=O)c1ccc(O)cc1)Nc1ccccc1	17	1	92*	8	-3	7	80*
CCOC(=O)CSc1nnc(NC(=O)CCc2ccccc2)s1	2	1	-1	1	5	0	·
O=C(NCC1CCCO1)c1onc(CSc2ccccc2F)c1C(=O)O (centres undefined)	4	1	17	-4	4	-5	·
Cc1cc(C(=O)OCC(=O)NC2(C#N)CCCCC2)c(C)o1	8	-3	75*	7	3	5	75*
O=Cc1ccc(C(=O)OCC(=O)NCCC2=CCCCC2)cc1	7	15	23	1	-2	0	·
Cc1ccccc1CN1CCCC(C(=O)Nc2ccc(-c3ccn[nH]3)cc2)C1 (centres undefined)	2	9	3	-2	-1	-26	·
O=[N+]([O-])c1ccc(S(=O)(=O)c2cccc(C(F)(F)F)c2)nc1	3	-20	-2	-2	10	1	·
COc1cc2c(C(F)(F)F)c(-c3ccsc3)oc(=O)c2cc1OC	8	15	59*	7	2	10	39*
O=C(COC(=O)c1ccccc1)Nc1cc(S(=O)(=O)N2CCCCCC2)ccc1Cl	8	-4	30*	8	3	20	16
O=C(NC(=S)NN1CCOCC1)c1cc(Br)ccc1Cl	1	-4	0	12	6	19	·
S=C(NCc1ccc(Cl)cc1)Nc1ccccc1	7	-7	4	2	0	-3	·
CC(NC(=O)COC(=O)c1ccc2c(c1)OCCO2)c1ccccc1 (centres undefined)	12	0	63*	4	4	-5	61*
CSCCC(NC(=O)COc1ccccc1)C(=O)N1CCCCC1 (centres undefined)	0	4	4	7	1	6	·
COc1ccc(C(=O)OCC(=O)NC2CC2)cc1S(=O)(=O)N1CCOCC1	1	3	52*	7	4	2	39*
COc1ccccc1NC(=O)COC(=O)/C=C/c1cccs1	-4	12	31*	8	4	1	23
N#Cc1cccc2cccc(S(=O)(=O)N3CCOCC3)c12	-2	-3	4	2	1	3	·
CSCC(=O)NC1CCCN(C2Cc3ccccc3C2)C1 (centres undefined)	2	-3	6	-4	4	2	·
O=C1NC[C@H](Cc2ccccc2)N(C[C@H]2CCCN2C[C@H](Cc2ccccc2)N2C[C@H](Cc3ccccc3)N(CC3CCCCCC3)C(=O)C2=O)C1=O	·	·	-4	-2	-2	·	·
O=C(COC(=O)c1ccccc1SCC(=O)N1CCCC1)Nc1ccccc1	1	10	88*	4	1	13	80*
Cn1c(SCC(=O)N/N=C/C=C\c2ccco2)nc2ccccc21	10	-2	7	1	0	-8	·
SMILES	pPAFAH inh	Apaf-1 inh	PAFAH2 FP inh	PAFAH1B3 FP inh	PAFAH1B2 inh	PREPL inhibitor	PAFAH2 confirm
O=C(COC(=O)c1ccc(O)cc1)Nc1ccc2c(c1)OCCO2	16	2	78*	5	-5	14	69*
Cc1ccc(C)c(NC(=O)CN(C)C(=O)c2cc(-c3cccs3)nn2-c2ccccc2)c1	8	20	33*	1	8	-11	0
CC1CC1C(=O)OCC(=O)Nc1cccc(Br)c1 (centres undefined)	·	9	88*	1	3	·	85*
CC(C)NC(=O)Nc1ccc2c(c1)CC(=O)N([C@@H](C)CO)C[C@H](C)[C@@H](CN(C)C(=O)NC1CCCCC1)O2	3	-17	10	1	3	7	·
CCOC(=O)C1(Cc2ccccc2)CCN(C2Cc3ccccc3C2)CC1	7	-2	33*	5	0	-1	8
O=C(COC(=O)c1cccs1)Nc1ccccc1	8	-6	77*	4	-5	14	78*
O=C(COC(=O)C1CC1)NCc1ccc(Cl)cc1Cl	5	3	64*	4	5	20	46*
C[C@H](NC(=O)C1CC(=O)N(c2ccc(F)cc2)C1)C(=O)N1CCCCC1 (some centres undefined)	-5	10	30*	-1	2	6	5
COc1ccc(OC)c(CNC(=O)CCCn2ccc3cc(S(=O)(=O)N4CCCC4)ccc32)c1	5	-4	0	-4	-6	2	·
Cc1cccc(NC(=O)CNC(=O)c2ccc(-n3cncn3)c([N+](=O)[O-])c2)c1C	-2	-2	38*	5	-4	8	-3
Cc1ccc(S(=O)(=O)N(C)CC(=O)NNC(=O)CCNS(=O)(=O)c2cccc(C)c2)cc1	5	7	7	4	2	15	·
CCOC(=O)C1(Cc2ccc(Cl)cc2)CCN(C2CCC2)CC1	2	-16	2	2	1	-8	·
COc1ccc(/C=N/NC(=O)c2nn(-c3ccc(C)c(C)c3)c(=O)c3ccccc23)cc1	-13	14	-12	-5	-6	-1	·
O=C(COC(=O)c1cccs1)Nc1ccc(F)c(F)c1	9	-7	79*	4	-1	0	81*
Cc1c(C(c2cc3c(cc2Br)OCO3)c2c(C)n(C)n(-c3ccccc3)c2=O)c(=O)n(-c2ccccc2)n1C	2	-2	81*	8	3	6	77*
O=C(OCCOc1ccccc1F)c1cccc(S(=O)(=O)N2CCOCC2)c1	12	-4	30*	6	1	6	18
Cc1cc(NC(=O)COC(=O)C2CC2)ccc1Br	14	8	77*	-3	-2	5	74*
O=C(CSc1nnc(CNC(=O)c2ccccc2F)o1)NCCc1ccccc1	-4	8	54*	6	4	3	2
COc1cc(NC(=O)COC(=O)c2[nH]c(C)c(C(C)=O)c2C)cc(OC)c1	-4	4	2	4	0	9	·
COc1ccc(/C=C/C(=O)OCC(=O)NC2CCCCCCC2)cc1	18	8	86*	10	6	29	83*
Cc1nn(-c2ccccc2)c(C)c1NC(=O)COC(=O)c1ccc(NC(=O)CC#N)cc1	17	-3	33*	-2	-5	-10	24
CC(C)(C)NC(=O)COC(=O)/C=C/c1ccc(F)cc1	5	3	65*	9	0	6	47*
CCN(CC(=O)Nc1c(F)cccc1F)C(=O)Cc1ccc(S(=O)(=O)N2CCOCC2)s1	·	17	3	6	5	·	·

Bioassay records (PubChem BioAssay)
